# Assay results collected from several papers.
# Compare with care: the assays were run in different laboratories.
# HTR2B: 5-hydroxytryptamine receptor 2B (HTR2B, Homo sapiens, UniProt P41595)
# HTR2C: 5-hydroxytryptamine receptor 2C (HTR2C, Homo sapiens, UniProt P28335)
SMILES,target,test,setting,endpoint,value
CC(C)CC(=O)OC[C@H]1O[C@@](C#N)(c2ccc3c(N)ncnn23)[C@H](O)[C@@H]1O,"Prostaglandin G/H synthase 1 (PTGS1, Homo sapiens, UniProt P23219)","enzyme activity, inhibitor",20 µM,inhibition,6%
COc1cc2c3c(c1OC)-c1c(OC)ccc(Br)c1CC3N(C)CC2 (stereo not shown),HTR2B,"ligand displacement, radioligand",10 µM,inhibition,88%
Nc1ncnc2c1ncn2[C@@H]1O[C@H](C[C@@H](N)CC[C@H](N)C(=O)O)[C@@H](O)[C@H]1O,"mRNA cap guanine-N(7) methyltransferase (RNMT, Homo sapiens, UniProt O43148)","enzyme activity, inhibitor",3.125 µM,inhibition,40.9%
COc1cc(C(F)(F)F)c(OC)cc1C1CCCNC1 (stereo not shown),HTR2B,"G protein activation, agonist, BRET",,Emax,84%
c1cncc([C@@H]2CCCN2)c1,HTR2B,ligand displacement,50 µM,inhibition,-2.22%
[2H]c1c([2H])c([C@]2([2H])CCCN2C(=O)C(C)(C)Oc2ccc3cn[nH]c3c2)c([2H])c([2H])c1C([2H])([2H])[2H],"Serine/threonine-protein kinase Nek6 (NEK6, Homo sapiens, UniProt Q9HC98)","binding, competition with immobilised ligand",1 µM,remaining binding,100%
COc1cc2c3c(c1OC)-c1c(OC)ccc(O)c1CC3N(C)CC2 (stereo not shown),HTR2C,"ligand displacement, radioligand",10 µM,inhibition,60%
CC[C@H](C)[C@H](NC(=O)[C@H](CO)NC(=O)[C@H](Cc1ccc(O)cc1)NC(=O)[C@H](CC(=O)O)NC(=O)[C@H](CO)NC(=O)[C@@H](NC(=O)[C@H](Cc1ccccc1)NC(=O)[C@@H](NC(=O)CNC(=O)[C@H](CCC(=O)O)NC(=O)[C@@H](C)NC(=O)[C@@H](N)Cc1ccc(O)cc1)[C@@H](C)O)[C@@H](C)CC)C(=O)N[C@@H](C)C(=O)N[C@@H](CCSC)C(=O)N[C@@H](CC(=O)O)C(=O)N[C@@H](CCCCN)C(=O)N[C@H](C(=O)N[C@@H](Cc1c[nH]cn1)C(=O)N[C@@H](CCC(N)=O)C(=O)N[C@@H](CCC(N)=O)C(=O)N[C@@H](CC(=O)O)C(=O)N[C@@H](Cc1ccccc1)C(=O)N[C@H](C(=O)N[C@@H](CC(N)=O)C(=O)N[C@@H](Cc1c[nH]c2ccccc12)C(=O)N[C@@H](CC(C)C)C(=O)N[C@@H](CC(C)C)C(=O)N[C@@H](C)C(=O)N[C@@H](CCC(N)=O)C(=O)NCC(=O)N1CCC[C@H]1C(=O)N[C@@H](CO)C(=O)N[C@@H](CO)C(=O)NCC(=O)N[C@@H](C)C(=O)N1CCC[C@H]1C(=O)N1CCC[C@H]1C(=O)N1CCC[C@H]1C(=O)N[C@@H](CO)C(=O)N[C@@H](CCCCN)C(N)=O)C(C)C)[C@@H](C)CC,"Glucagon receptor (Mus musculus, UniProt Q61606)","cAMP, agonist",,Emax,< 20%
COc1cc2c3c(c1OC)-c1c(cccc1OC)CC3N(C)CC2 (racemic),HTR2B,"ligand displacement, radioligand",10 µM,inhibition,86%
CN1CCC[C@H]1c1cccnc1,HTR2C,ligand displacement,50 µM,inhibition,-24.7%
